# This is a sample that favours compounds with a hit; in the whole collection about 4.1% have one here.
# ATG4B inh: ATG4B protease inhibitors, primary screen, biochemical, fluorescence, uHTS | 340,000 tested, 0.51% active | inhibition, % at 8.33 µM | ATG4B cleavage of LC3-PLA2, NBD-HPC fluorescence, 1 h | Cysteine protease ATG4B (Homo sapiens), Q9Y4P1; in the data active = inhibition above about 40%
# Target sequence (Q9Y4P1 whole entry, looked up): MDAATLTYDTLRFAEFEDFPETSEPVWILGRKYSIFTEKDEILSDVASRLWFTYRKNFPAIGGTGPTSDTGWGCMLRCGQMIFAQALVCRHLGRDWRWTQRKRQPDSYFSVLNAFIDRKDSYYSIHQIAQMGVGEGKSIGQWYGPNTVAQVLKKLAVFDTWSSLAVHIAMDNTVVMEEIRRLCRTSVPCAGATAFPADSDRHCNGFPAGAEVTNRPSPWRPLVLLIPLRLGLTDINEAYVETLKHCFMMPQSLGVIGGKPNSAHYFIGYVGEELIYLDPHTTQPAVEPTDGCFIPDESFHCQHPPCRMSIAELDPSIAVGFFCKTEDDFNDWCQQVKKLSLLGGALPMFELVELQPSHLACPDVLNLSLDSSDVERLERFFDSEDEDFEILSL
# MC4R antag cAMP: MC4R antagonists of cAMP signaling, primary screen, cell-based, TR-FRET, antagonist arm of biased-ligand search | MC4R-expressing cells, MTII-stimulated cAMP, LANCE TR-FRET | 360,000 tested, 0.48% active | Melanocortin receptor 4 (Homo sapiens), P32245 | inhibition, % at 6.5 µM;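 active = inhibition above its plate's cutoff, the mean of tested wells on that plate plus 3 SD, cut at about 29% in these data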;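 also: 0% = Melanotan II alone and 100% = Melanotan II plus saturating MCL0020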
#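 material = U2OS cells stably expressing human melanocortin 4 receptor (MC4R) | also added = Melanotan II challenge | dosing = single nominal compound dose of 6.5 µM | detection = TR-FRET with Eu-cAMP and labeled anti-cAMP, 671 nm | replication = singlicate | timing = compound 30 min, challenge 1 h, detection 1 h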
# SMARCA2 act: SMARCA2 (BRM) function activators, primary screen, cell-based, luminescence, high throughput; MG213 cells, MMTV-luciferase reporter, dexamethasone, overnight; AID 652017, 2013; activation, % at 9.1 µM; 370,000 tested, 1% active; in the data active = activation above about 7.8%;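 also: 0% = vehicle wells and 100% = reference activator wells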
# MC4R barr agon: MC4R agonists recruiting beta-arrestin, primary screen, cell-based, luminescence, agonist arm of biased-ligand search; Melanocortin receptor 4 (Homo sapiens), P32245; U2OS MC4R beta-arrestin complementation; percent of melanotan II response, DMSO zero; activation, % at 8.9 µM; 360,000 tested, 0.98% active; AID 540308, 2011;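 active = activation above a per-plate cutoff, the mean activation of sample wells on that plate plus 3 SD, cut at about 8% in these data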
# MPTP inh: mitochondrial permeability transition pore inhibitors, primary screen, biochemical, isolated mouse mitochondria, absorbance; Ca2+ swelling absorbance, 30 min; inhibition, % at 10 µM; 360,000 tested, 1.4% active; AID 602449, 2012;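 active = inhibition of 50% or more, scaled per plate between neutral and stimulator controls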;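 also: 0% = DMSO wells given calcium and 100% = 1 mM EGTA wells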
# * marks the source's active call; other numbers are inactive results; / = not tested or not shown.
SMILES,ATG4B inh,MC4R antag cAMP,SMARCA2 act,MC4R barr agon,MPTP inh
O=C1CNC(=O)c2c(nc3n2CCC3)N1,4.8,-7.2,7.8*,-0.7,-0.3
COc1cccc(NC(=O)Nc2nc3ncccn3c2-c2ccc(C)cc2)c1,/,/,4.4,/,/
CC(C)Nc1nc(Cl)nc(N(C#N)CN2C(=O)c3ccccc3C2=O)n1,-0.6,-24.5,14.4*,-2.2,-15.1
Cc1ccccc1NC(=S)NCc1cccn1C,-9.9,-0.4,4.5,-2.2,2.0
O=C(CSc1ccc(-c2ccc3c(c2)OCO3)nn1)Nc1nccs1,-1.5,2.5,-1.1,9.5*,4.4
Cc1ccc2cc3cc(C(=O)N(CC(=O)NC4CCCC4)c4cccc(C)c4C)sc3nc2c1,19.2,34.0*,2.3,1.2,2.4
NS(=O)(=O)c1ccc(NN=C2CCCCC2)c([N+](=O)[O-])c1,0.6,-1.3,7.8*,-2.7,5.7
COC(=O)c1cc(S(=O)(=O)N2CCN(c3cccc(Cl)c3)CC2)c[nH]1,-21.4,-3.0,/,9.1*,0.0
O=C(CNc1ccccc1OC(F)F)N1CCc2ccccc21,-2.9,-1.1,3.4,8.3*,-3.5
COc1ccc(/C=N/NC(=O)COc2ccc(Cl)cc2Cl)cc1Cn1nc(C)cc1C,0.7,-2.8,0.2,18.4*,4.8
COc1ccc2nc(Cl)cc(Cl)c2c1,2.2,10.0,-2.2,-1.8,1.3
Cc1ccccc1N=Cc1cccc(O)c1O,19.9,1.7,/,-1.2,3.8
COCC(=O)N[C@H]1C[C@@H]2O[C@H](CO)CC[C@@H]2O[C@@H]1CCc1ccc(-c2ccccc2)cc1,/,/,-4.0,/,/
CC1=C(C(=O)N2CCCCCC2)CC(CC(=O)NC2CCCC2)C(=O)N1Cc1ccc(C(C)(C)C)cc1 (stereo not given),/,/,-4.7,/,-2.8
C=CCN1C(=O)[C@]2(OCCC=C[C@H]2C)c2cc(OC)ccc21,/,/,-4.3,/,/
CN(C)c1ccc(C=c2c3ccccc3n3c2c2ccccc2[n+]3C)cc1,28.7,4.1,-9.5,13.8*,9.2
Cc1ccccc1NC(=O)OC1CC2CC1[C@H]1CCCCN1[C@H]2Cc1ccccc1 (stereo not given in full),/,/,-2.7,/,/
CCCCn1c(/N=C/c2ccccc2NS(=O)(=O)c2ccc(C)cc2)nc2ccccc21,31.7,10.9,-2.6,1.9,3.7
Oc1c(Cl)cc(Cl)cc1C=Nc1cc(C(F)(F)F)ccc1N1CCc2ccccc2C1,29.3,29.3*,6.5,-0.7,9.5
COC(=O)C1=C(C)N(Cc2cccc(C(F)(F)F)c2)C(=NCc2cc(OC)c(OC)c(OC)c2)NC1c1cccc(C(F)(F)F)c1 (stereo not given),/,/,-2.0,/,/
O=C(O)CCC(=O)OCc1c(-c2ccccc2)ncc2ccccc12,0.2,1.0,0.9,-0.5,-1.9
O=C(COC(=O)CNC(=O)c1cccc([N+](=O)[O-])c1)Nc1ccccc1OC(F)F,-8.9,13.3,1.1,1.7,2.2
Cc1ccc(O)c(C(=O)c2cnn(C(=O)Cc3csc(C)n3)c2)c1,42.6*,3.3,2.7,-0.8,-1.7
COc1ccc(-n2nc3c(N4CCC(C(=O)NCc5ccccc5C)CC4)nnc(C)c3c2C)cc1,54.1*,6.2,/,3.9,-2.2
Oc1ccc(Oc2ccc3c(C(F)(F)F)cc(C(F)(F)F)nc3n2)cc1,-17.2,14.2,-4.0,14.7*,0.9
SMILES,ATG4B inh,MC4R antag cAMP,SMARCA2 act,MC4R barr agon,MPTP inh
COc1ccc(NC(=S)Nc2cccc(C(C)=O)c2)cc1OC,-1.6,1.3,-2.8,-0.3,1.2
COC(=O)C1CN(C2CCCC2)CCS(=O)(=O)N1Cc1cn(Cc2ccc(F)cc2)nn1 (stereo not given),/,/,2.9,/,/
COc1ccccc1NC(=O)COc1ccc(C(=O)NC2CCCc3ccccc32)cc1OC (stereo not given),9.7,-6.8,-1.6,8.5*,8.0
COc1cc(/C=C2/C(=N)N3C=CSC3=NC2=O)ccc1OCCCOc1cc(C)ccc1C,3.9,9.0,-0.8,31.5*,0.4
N#C/C(=N\Nc1ccccc1)C(N)=S,2.9,-16.0,-2.9,-0.8,6.3
COc1ccc2nc(SCc3cccc(C)c3)nc(C)c2c1,1.5,-23.4,8.5*,1.0,7.2
COc1ccc(OC)c(S(=O)(=O)N(CCc2ccc(OC)c(OC)c2)Cc2cccs2)c1,/,/,-3.9,/,/
CCOC(=O)C1(Cc2cccc(OC)c2)CCCN(C(=O)CSC)C1 (stereo not given),3.2,-4.7,2.8,-1.2,1.0
O=C(CCl)N=c1sccn1Cc1ccc(Cl)cc1Cl,2.8,20.9,-4.8,11.6*,0.3
CCOc1ccccc1C(=O)NC1CCN(Cc2ccccc2)CC1,-2.2,6.9,-0.1,0.3,-1.9
Cc1ccc(NN=C2c3ccccc3-c3ccccc32)cc1,23.9,14.0,-0.3,8.4*,2.4
Cc1cccc(NC(=O)Cn2nnc(C(=O)NCc3cccs3)c2N)c1C,5.5,-5.9,-4.2,9.0*,0.0
O=C(N/N=C/c1c(-c2ccccc2)[nH]c2ccccc12)c1cccnc1,-3.4,2.3,0.5,-2.8,0.9
Cc1cc(/C=C2/NC(=O)N(c3ccccc3)C2=O)c(C)n1-c1cccnc1,-10.3,-2.9,2.3,-1.5,1.6
O=C(N/N=C/c1c[nH]c2ccccc12)c1cccc(Cl)c1,-6.2,-6.5,0.8,-0.3,1.1
Cc1ccc(Nc2nc3c(c(=O)[nH]c(=O)n3C)n2Cc2ccc(F)cc2)cc1,2.4,14.2,1.2,8.9*,-2.9
Cc1ccc(-n2nc3c(N4CCC(C(=O)NCCc5ccccc5C)CC4)nnc(C)c3c2C)cc1,12.1,6.2,/,16.4*,-2.6
CCCCCCSC1=C(C#N)C(c2ccccc2)CC(=O)N1 (stereo not given),7.2,7.1,-4.2,10.3*,0.3
COc1ccc(NC(=O)C2CC(=O)N/C(=N/N=C/c3ccccc3)S2)cc1 (stereo not given),6.0,-1.7,-0.2,0.7,0.7
CC1=CC2=NC(=O)/C(=C\c3ccc(-c4cccc(Cl)c4)o3)C(=N)N2O1,8.9,-10.7,-3.9,11.6*,-6.3
CS(=O)(=O)c1sc(C#N)c2c1C(=O)CC(c1ccccc1)C2 (stereo not given),11.2,32.9*,-12.4,-2.4,0.7
CN(CC/C=C1/c2ccccc2CSc2ccccc21)CCCO,16.6,17.4,-1.2,-2.0,-1.0
Cc1cccc(NC(=O)Nc2cccc(C#N)c2)n1,-5.7,-16.7,1.8,8.2*,0.1
COc1ccc(CNS(=O)(=O)/C=C/c2ccccc2CNC(=O)OC(C)(C)C)cc1,/,/,-4.3,/,/
CCC(=O)NC1=C(Cl)C(=O)C(NC(=O)CC)=C(Cl)C1=O,0.9,-21.4,8.6*,0.6,3.3
COC(=O)[C@]1(CNC(=O)NCCc2ccc(OC)c(OC)c2)CC(=O)N(C)[C@@H]1c1ccccc1,/,/,-0.9,/,/

# Bioassay records: PubChem, several laboratories
